Measurements taken from PubChem BioAssay AID449757 (Broad Institute, 2010).
The source made the active and inactive calls.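 The calls were made as follows: active = compounds whose fitted caspase activation midpoint falls no more than tenfold above the top tested dose; inconclusive = flat fit with activity between 30 and 70 percent, or failed fit; inactive = the rest.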

Tested on: MEF Flag-A1-IRES-BIM, caspase-Glo luminescence, 3 h
Experiment: caspase activation in A1/BIM-primed MEFs, dose response, A1 (Bcl2A1) inhibitor project, cell-based, alternate construct, luminescence (AID 449757)
Outline: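 System: Flag-A1-IRES-BIM-primed MEF cells; Doses: 100 nL compound added per well by pin transfer; Times: 3 h at 37 °C, then 1 h detection at room temperature; Measured by: luminescent caspase activity measurement with CaspaseGlo reagent.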

Compound	AC50
CCc1nn(-c2cc(Oc3cccc4ccccc34)nc(-c3ccccc3)n2)c(N)c1C#N	> 35 µM (inactive)
O=C(NC1CCCCC1)C(c1ccc(F)cc1)N(CCc1ccccc1)C(=O)CN1C(=O)c2ccccc2S1(=O)=O (stereo not drawn)	7.6 µM
O=C(COc1ccc(/C=N/NC(=O)c2cc3ccccc3o2)cc1Cl)Nc1ccccc1	9.15 µM
CCc1ccccc1NC(=O)C(CC)Sc1nc2cc3c(cc2c(=O)n1Cc1ccco1)OCO3 (stereo not drawn)	> 35 µM (inactive)
COC(=O)c1ccc2c(c1)C(C)(C)C(/C=C/c1ccc(O)cc1)=[N+]2C	12.4 µM
COc1ccc2c(c1)CCc1c(C(=O)Nc3cc(C)n(Cc4ccc(Cl)cc4)n3)noc1-2	21.9 µM
COc1cc(CN2CCN(c3cc(C)ccc3C)CC2)ccc1O	> 35 µM (inactive)
O=C(COc1ccc(/C=N/NC(=O)c2cc3ccccc3o2)cc1Br)Nc1ccccc1	25.3 µM
CCOC(=O)/C(=C\c1ccc(OC(F)F)cc1)C1=Nn2c(nnc2-c2ccc(Cl)cc2)SC1	4.71 µM
Cc1cc(=O)[nH]c(SCC(=O)Nc2ccc(Br)cc2)c1C#N	> 35 µM (inactive)
COc1ccccc1-c1cc(C(F)(F)F)nc(S(=O)(=O)CCCC(=O)NC(C)C)n1	8.84 µM
CCOC(=O)C1=C(c2ccccc2)O/C(=C(/C#N)C(F)(F)F)S1	> 35 µM (inactive)
CCc1ccc2nc(N(CCCN(C)C)C(=O)c3ccc(S(=O)(=O)N4CCc5ccccc5C4)cc3)sc2c1	> 35 µM (inactive)
Cc1ccc(-c2nc(NC(=O)c3nn(C)cc3[N+](=O)[O-])sc2C)cc1	6.7 µM
COc1ccc2c(-c3cc4ccc(OCc5ccc(F)cc5)cc4oc3=O)cc(=O)oc2c1	21.1 µM
CCOc1ccc2nc(NCCNC(=O)Nc3cccc(C)c3)c(C#N)cc2c1	33.9 µM
COc1ccc(-c2oc(=O)c3cc(OC)c(OC)cc3c2/C=C/c2cccc([N+](=O)[O-])c2)cc1	> 35 µM (inactive)
CCc1ccc(NC(=O)c2nc(S(=O)(=O)Cc3ccccc3)ncc2Cl)cc1	> 35 µM (inactive)
CC(C)c1cccc(-c2ccc3c(c2)S(=O)(=O)c2cccc(C(=O)NC4CCCC4)c2C3=O)c1	> 35 µM (inactive)
CC(C)CC(NC(=O)c1ccc(Cl)cc1)C(=O)OCC(=O)c1ccc2c(c1)NC(=O)CO2 (stereo not drawn)	5.62 µM
Cc1ccc(NC(=O)CSc2nc3nc(C)c(Br)cc3[nH]2)cc1F	> 35 µM (inactive)
Cc1cccc(Nc2nc(N)c([N+](=O)[O-])c(N3CCCC(C)C3)n2)c1 (stereo not drawn)	> 35 µM (inactive)

Compound	AC50
CCOC(=O)c1c(C)oc2c1c(CN1CCN(C(=O)OCC)CC1)c(O)c1ccccc12	7.15 µM
Cc1ccc(C=C2C(Cl)=C(Cl)C(Cl)=C2Cl)cc1	4.67 µM
Cc1nn(Cc2c(Cl)cccc2Cl)c(C)c1NC(=O)c1cn(-c2ccccc2)nc1-c1ccccc1	19.2 µM
COc1ccc(-c2nc(NC(=O)c3n[nH]c(=O)c4ccccc34)sc2C)cc1	> 35 µM (inactive)
COC(=O)CSc1nc(N)c2c3c(sc2n1)C(c1ccccc1)SC(c1ccccc1)C3 (stereo not drawn)	> 35 µM (inactive)
Cc1ccc(C#N)c(SCC(=O)Nc2nccs2)n1	> 35 µM (inactive)
COc1ccccc1CCNC(C)CCc1ccc(O)cc1 (stereo not drawn)	> 35 µM (inactive)
COc1cc2cnc(-c3ccccc3)c(-c3cccc(C(F)(F)F)c3)c2cc1OC	> 35 µM (inactive)
COc1cc(/C=C/[N+](=O)[O-])ccc1OC(=O)c1cccnc1	9.63 µM
NS(=O)(=O)c1ccc(N/N=C2/CCCCC2C2CCCCC2)c([N+](=O)[O-])c1 (stereo not drawn)	32.3 µM
CCOc1ccc(OCC(=O)N(CCC2=CCCCC2)c2c(N)n(Cc3ccccc3)c(=O)[nH]c2=O)cc1	20.9 µM
CC1CC(C)CN(C(=O)c2ccc(-c3ccc([N+](=O)[O-])cc3)o2)C1 (stereo not drawn)	> 35 µM (inactive)
O=C(Cn1c(C(F)(F)F)nc2ccccc21)N=Nc1c(O)[nH]c2ccc(Br)cc12	29.8 µM
Cc1ccc(C)c(S(=O)(=O)NCC(=O)Nc2sc3c(c2C(N)=O)CCC(C)C3)c1 (stereo not drawn)	> 35 µM (inactive)
CCOc1cc(/C=N/Nc2cc(C)nc(-n3nc(C)cc3C)n2)ccc1O	> 35 µM (inactive)
O=C(Nc1ccc2oc(-c3ccccc3F)nc2c1)c1ccccc1F	> 35 µM (inactive)
Cc1ccc(N(Cc2cc(=O)[nH]c3ccccc23)C(=O)CCl)cc1	> 35 µM (inactive)
COc1ccc(Cn2c(SCc3ccc(C)cc3)nc3cc(OC)c(OC)cc3c2=N)cc1Cl	> 35 µM (inactive)
COc1ccc(NC(=O)C(=O)N/N=C\c2ccc(CNC(=O)C(=O)Nc3ccc(C)c(C)c3)o2)c(OC)c1	26.1 µM
COc1ccc(OC[C@@H](O)CNC(=O)c2cccc3c2C(=O)c2ccc(-c4ccc(F)cc4OCc4ccccc4)cc2S3(=O)=O)cc1	> 35 µM (inactive)
COc1ccccc1C(=O)Nc1ccnn1C1CCN(Cc2cn(C)c3ccccc23)CC1	> 35 µM (inactive)
CCn1c(SCC(=O)c2ccccc2)nnc1-c1cc2cc(Br)ccc2o1	> 35 µM (inactive)

Compound	AC50
Cc1nn(Cc2ccc(Cl)cc2Cl)c(C)c1NC(=O)Cn1nc([N+](=O)[O-])c(Cl)c1C	> 35 µM (inactive)
CC(=O)Nc1ncnc2c1c(-c1ccc(Cl)cc1)nn2C(C)(C)C	> 35 µM (inactive)
CCOc1cc(/C=C\[N+](=O)[O-])ccc1OCC(=O)Nc1ccccc1C	6.53 µM
Cc1ccc(C2(c3ccc(C)cc3)CC2C(=O)Nc2ccc([N+](=O)[O-])cc2O)cc1 (stereo not drawn)	> 35 µM (inactive)
CCOC(=O)c1sc(NC(=O)CSc2nc(C)cc(C)c2C#N)c(C#N)c1C	> 35 µM (inactive)
CCCCNC(=O)c1ccc(Cn2c(=S)[nH]c3c([nH]c4ccc(OC)cc43)c2=O)cc1	4.77 µM
CC(=O)[C@]1(O)Cc2c(O)c3c(c(O)c2[C@@H](O[C@H]2C[C@H](N)[C@H](O)[C@H](C)O2)C1)C(=O)c1ccccc1C3=O	> 35 µM (inactive)
Cc1cccc(C)c1NC(=O)CSc1nc(C)c(CC(=O)c2ccc(Br)cc2)c(C)c1C#N	28.8 µM
CCS(=O)(=O)c1ncc(Cl)c(C(=O)Nc2ccc(S(=O)(=O)N3CCC(C)CC3)cc2)n1	> 35 µM (inactive)
CCCCC1CCC(C(=O)N(CC(C)C)c2c(N)n(Cc3ccccc3)c(=O)[nH]c2=O)CC1 (stereo not drawn)	8.13 µM
N#Cc1cccnc1N1CCN(C(=O)c2cccc3c2C(=O)c2ccc(-c4ccc(Cl)c(C(F)(F)F)c4)cc2S3(=O)=O)CC1	> 35 µM (inactive)
Cc1ccc(C(=O)COC(=O)c2ccc3c(c2)C(=O)N(c2cccc4ncccc24)C3=O)cc1	36.1 µM
CCOc1cc(C(=O)CSc2nnc(CNc3ccc(Cl)cc3)o2)ccc1NC(=O)CC	15.3 µM
CCN(C(=O)CCN1C(=O)c2ccccc2S1(=O)=O)c1ccccc1	> 35 µM (inactive)
Cc1cc(C)cc(NC(=O)/C(C#N)=C/c2cn(CC(=O)NCc3ccco3)c3ccccc23)c1	8.5 µM
COC(=O)[C@@]1(C)CC[C@]2(C)CC[C@@]3(C)C(=CC(=O)C4[C@@]5(C)CC[C@H](O)C(C)(C)[C@@H]5CC[C@]43C)[C@H]2C1 (stereo partly drawn)	> 35 µM (inactive)
COc1ccc(-c2ccc3c(c2)S(=O)(=O)c2cccc(C(=O)NC[C@@H]4CCCO4)c2C3=O)cc1OC	> 35 µM (inactive)
CN1C2CCC1/C(=C/c1ccccn1)C(=O)/C2=C\c1ccccn1	> 35 µM (inactive)
COc1ccc(C(=O)/C=C/C(=O)N(CC(=O)NC2CCCCC2)Cc2cccs2)c(O)c1	24.5 µM
CCOc1ccc(NCc2cccn2-c2nnc(N3CCC(C(=O)NCCCN4CC(C)CC(C)C4)CC3)s2)cc1 (stereo not drawn)	> 35 µM (inactive)
O=C(Oc1cccc(/C=N/Nc2nc(Nc3ccccc3)nc(N3CCOCC3)n2)c1)c1ccco1	> 35 µM (inactive)
COc1cc(/C=C(/C#N)c2nc3ccccc3[nH]2)ccc1OCC(=O)Nc1ccccc1C(C)C	16.1 µM

Compound	AC50
COc1ccccc1-c1cc(C(F)(F)F)nc(S(=O)(=O)CCCC(=O)N2CCOCC2)n1	8.31 µM
CCOc1ccc(NC(=S)NC(=O)/C=C/c2ccc(C)cc2)c([N+](=O)[O-])c1	21 µM
CCOCCCNC(=O)c1ccc2c(c1)N=C(CC)c1cc(Br)ccc1S2	> 35 µM (inactive)
Cn1c(=NC(=O)CCl)sc2ccccc21	> 35 µM (inactive)
Cc1ccc(S(=O)(=O)N(C)Cc2ccc(C(=O)N/N=C/c3ccc(OC(F)F)cc3)cc2)cc1	> 35 µM (inactive)
COc1ccc(Oc2cc(NC(=O)c3nn(C)cc3[N+](=O)[O-])cc([N+](=O)[O-])c2)cc1	21.3 µM
O=C(Nc1ccc2oc(-c3ccccc3)nc2c1)c1ccccc1F	> 35 µM (inactive)
O=C(NCc1ccccc1Br)c1cccc2c1C(=O)c1ccc(-c3ccc(OC(F)(F)F)cc3)cc1S2(=O)=O	> 35 µM (inactive)
COc1ccc(OC)c(NC(=O)c2cc(-c3cc(C)ccc3O)n[nH]2)c1	> 35 µM (inactive)
CCCCCCCC/C=C\CCCCCCCC(=O)NCCc1ccc(O)c(O)c1	11.6 µM
Cc1occc1-c1nnc(SCC(=O)NCCc2ccccc2)n1Cc1ccccc1	> 35 µM (inactive)
Nc1nc(F)nc2c1ncn2[C@@H]1O[C@H](CO)[C@@H](O)[C@H]1O	> 35 µM (inactive)
O=C(NCCc1ccccc1)C(c1cccs1)N(C(=O)CCl)c1ccc(Cl)cc1 (stereo not drawn)	13.3 µM
O=C(Nc1ccc([N+](=O)[O-])cc1)c1nc[nH]c1C(=O)NC1CCCCC1	> 35 µM (inactive)
CC(=O)Nc1ccc(NC(=O)C(=O)NCC(c2ccco2)N2CCc3ccccc32)cc1 (stereo not drawn)	28.9 µM
CCOc1ccc(N2C(=O)/C(=C\c3ccc(O)c(OC)c3)S(=O)(=O)C2c2cccc([N+](=O)[O-])c2)cc1 (stereo not drawn)	> 35 µM (inactive)
O=C(COc1ccccc1[N+](=O)[O-])Nc1ccc(NC(=O)c2cc3ccccc3o2)cc1	28.7 µM
O=C(CN(c1ccc(Br)cc1)S(=O)(=O)c1ccc(Cl)c([N+](=O)[O-])c1)NCCc1ccccc1	> 35 µM (inactive)
Cn1cc([N+](=O)[O-])c(C(=O)Nc2cc(Oc3ccccc3)cc([N+](=O)[O-])c2)n1	19.5 µM
COc1cc(NC(=O)c2ccccc2)c(OC)cc1NC(=O)Cc1ccc(Br)cc1	> 35 µM (inactive)
O=C(NCc1ccccc1Cl)c1cccc2c1C(=O)c1ccc(-c3ccc(OC(F)(F)F)cc3)cc1S2(=O)=O	> 35 µM (inactive)
COc1ccccc1-c1cn[nH]c1-c1ccc(OCc2ccccc2)cc1O	> 35 µM (inactive)
